In the library only some 4% were active in any assay of this set; here they are far more common.
KCNK9 inh: KCNK9 potassium channel inhibitors, primary screen, HEK293 cells, thallium flux; FluxOR thallium flux fluorescence; active compounds read low; B-score at 10 µM; 1.2% of 310,000 active; AID 488922, 2010;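 active = ratio B-score over 3 SD below the library mean, with starting fluorescence within 5 SD of its mean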;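 note: negative B-score means less thallium flux so channel inhibition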
KCNK3 block: human KCNK3 channel inhibitors, primary screen, CHO cells, FluxOR thallium flux, B-score; Potassium channel subfamily K member 3 (Homo sapiens), O14649; B-score at 10 µM; 0.84% of 340,000 active; FluxOR fluorescence; active compounds read low;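 active = B-score under library mean minus 4 SD, starting fluorescence ratio at most library mean plus 5 SD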;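 note: more negative B-score means stronger inhibition of thallium flux through KCNK3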
KCNQ1 act: potentiators or activators of KCNQ1 channel, primary screen, cell-based, thallium flux, high-throughput; CHO-K1 KCNQ1, thallium flux FluxOR fluorescence; active compounds read high; B-score at 10 µM; 0.35% of 310,000 active; AID 2648, 2010;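 active = fluorescence ratio B-score, a plate-corrected score, at least three library SD, with initial intensity B-score within 5 SD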
Target sequence (P51787 whole entry, looked up): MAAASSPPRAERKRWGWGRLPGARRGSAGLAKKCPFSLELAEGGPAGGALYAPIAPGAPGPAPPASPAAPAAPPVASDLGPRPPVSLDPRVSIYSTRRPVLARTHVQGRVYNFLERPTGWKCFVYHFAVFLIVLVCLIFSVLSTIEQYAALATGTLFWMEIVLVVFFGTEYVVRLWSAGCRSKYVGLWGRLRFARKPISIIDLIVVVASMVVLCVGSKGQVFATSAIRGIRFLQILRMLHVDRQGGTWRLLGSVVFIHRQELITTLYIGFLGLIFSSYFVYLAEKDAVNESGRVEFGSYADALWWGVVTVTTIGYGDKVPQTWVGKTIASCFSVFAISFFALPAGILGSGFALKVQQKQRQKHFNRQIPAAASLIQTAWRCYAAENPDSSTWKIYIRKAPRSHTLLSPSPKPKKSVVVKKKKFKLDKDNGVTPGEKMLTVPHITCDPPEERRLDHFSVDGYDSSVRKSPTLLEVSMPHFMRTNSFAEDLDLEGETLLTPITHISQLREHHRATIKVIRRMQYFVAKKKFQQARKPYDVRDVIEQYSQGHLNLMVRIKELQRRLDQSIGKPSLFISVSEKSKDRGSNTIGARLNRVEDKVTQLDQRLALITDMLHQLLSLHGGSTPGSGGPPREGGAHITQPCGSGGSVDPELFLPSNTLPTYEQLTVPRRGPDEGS
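Assay system: stable KCNQ1 CHO-K1 line; medium: assay buffer, equal DMSO in all wells; timing: 90 min dye loading and 20 min compound exposure, both at room temperature; technique: kinetic FluxOR thallium fluorescence, 10-s 1-Hz baseline, 110-s post-stimulus read; read-out basis: B score of baseline-normalized fluorescence ratio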
PHOSPHO1 block: PubChem AID 1565; Phosphoethanolamine/phosphocholine phosphatase (Homo sapiens), Q8TCT1; recombinant PHOSPHO1, absorbance phosphatase assay; inhibition, % at 13.3 µM; 1.1% of 290,000 active; in the data active = inhibition above about 60%
KCNQ1 block: inhibitors of human KCNQ1 channel, primary screen, cell-based, thallium flux, high-throughput; B-score at 10 µM; Potassium voltage-gated channel subfamily KQT member 1 (Homo sapiens), P51787; 1.3% of 310,000 active; AID 2642, 2010; CHO-K1 KCNQ1, FluxOR thallium flux fluorescence; active compounds read high;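 active = compounds whose thallium flux B-score, printed positive for inhibition, exceeds three library SD while starting fluorescence stays within three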;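 note: channel opened by potassium depolarization with thallium stimulus after 20 min compound exposure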
hERG rescue: hERG rescue from dofetilide block, primary screen, cell-based, CHO-hERG, FluxOR thallium flux, dofetilide IC70. activation (rescue from dofetilide block), less the hit threshold, % at 10 µM. 0.51% of 310,000 active. dofetilide IC70 present. AID 1511, 2009. Voltage-gated inwardly rectifying potassium channel KCNH2 (Homo sapiens), Q12809;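 active = activation above the mean of controls blocked by dofetilide plus 5 SD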;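 note: thallium influx through hERG after potassium depolarization seen as dye fluorescence rise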
KCNQ1 inh valid: KCNQ1 potassium channel inhibitors, confirmation, cell-based, Tl flux, duplicate; 93% of 1,600 active; KCNQ1 cell line, FluxOR thallium flux fluorescence; inhibition, % at 10 µM; AID 588353, 2011; shares compounds with KCNQ1 block;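 active = primary screen active, with duplicate mean exceeding buffer control mean plus 3 SD of buffer wells, cut at about 28% in these data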;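 note: 0% = buffer control ratio and 100% = XE991 inhibitor control ratio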
CHO Tl flux: thallium flux effects in parental CHO cells, counter-screen for KCNQ1 inhibitor project, cell-based, Tl flux; AID 588366, 2011; shares compounds with KCNQ1 block; 21% of 1,600 active; fluorescence ratio (Tl flux) at 10 µM; parental CHO-K1, FluxOR thallium flux fluorescence ratio; active compounds read low; zero means no signal rise above baseline;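 active = mean of duplicate thallium-flux fluorescence ratios in parental host cells more than 5 SD below the buffer control mean, cut at about 0.38 in these data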;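 note: ratio is peak minus minimum fluorescence divided by baseline fluorescence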
KCNQ1 APC inh: KCNQ1 channel inhibitors, confirmation, orthogonal assay, cell-based, automated electrophysiology. calls only at 10 µM. AID 624120, 2012. KCNQ1-CHO cells, automated patch clamp current. shares compounds with KCNQ1 block. 20% of 490 active;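 active = KCNQ1 current drop exceeding 3 SD of negative control wells, seen in both duplicate runs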;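 note: steady state current during a 2 s step from -80 to +40 mV; negative values mean current inhibition and positive values mean potentiation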
KCNQ2 spec: KCNQ2 channel inhibition, selectivity assay for KCNQ1 inhibitor project, cell-based. shares compounds with KCNQ1 block. KCNQ2 cells, FluxOR thallium flux fluorescence. inhibition, % at 10 µM. 71% of 1,600 active;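 active = mean percent inhibition of the KCNQ2 thallium signal more than 5 SD above the buffer-only control wells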;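 note: KCNQ2 expressed in CHO cells; 0% = buffer control wells and 100% = XE-991 inhibitor control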
KCNQ1-KCNE1 inh: KCNQ1/KCNE1 channel inhibition, selectivity assay for KCNQ1 inhibitor project, CHO-K1 cells, thallium flux, FluxOR; shares compounds with KCNQ1 block; FluxOR thallium flux fluorescence; inhibition, % at 10 µM; 77% of 1,600 active; AID 652147, 2013;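 active = mean percent inhibition of duplicate wells above the buffer-only control mean plus 3 SD of those controls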;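 note: 0% = buffer only wells and 100% = XE-991 inhibitor control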
KCNK9 block conf: KCNK9 potassium channel inhibitors, confirmation, HEK293 cells, thallium flux, duplicate; 43% of 4,900 active; shares compounds with KCNK9 inh; FluxOR thallium flux fluorescence; inhibition, % at 10 µM; AID 492992, 2010;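 active = thallium signal inhibited by more than 5 SD of the compound-free buffer control wells, on both duplicate plates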;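 note: 0% = assay buffer control wells without compound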
Kir2-1 spec: mouse Kir2.1 channel inhibition, confirmation, selectivity assay for KCNK9 modulator project, cell-based, HEK293, thallium flux; 4% of 4,900 active; shares compounds with KCNK9 inh; Kir2.1 cells, FluxOR thallium flux fluorescence; inhibition, % at 10 µM;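 active = thallium signal drop more than 5 SD beyond the mean of the no-compound control wells, seen in both duplicate plates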;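 note: signal is fluorescence rise after thallium addition divided by baseline fluorescence; plate controls were assay buffer only for no effect and full block by chlorpromazine control for full effect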
HEK293 Tl ctr: thallium flux in non-induced HEK293 cells, confirmation, counter-screen for KCNK9 inhibitor project, cell-based, second counter screen, non-induced KCNK9-HEK293. shares compounds with KCNK9 inh. inhibition, % at 10 µM. 40% of 4,900 active. FluxOR thallium flux. AID 492997, 2010;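 active = thallium signal drop beyond 5 SD of the untreated control mean, on both duplicate plates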;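 note: plate controls were buffer only IC0 wells for no effect and SID17386958 at its maximal inhibitory level for full effect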
KCNK3 inh conf: retest of human KCNK3 channel inhibitors, confirmation, CHO cells, FluxOR thallium flux, triplicate | FluxOR fluorescence; 0% buffer, 100% carvedilol maximal block | shares compounds with KCNK3 block | AID 651638, 2012 | 99% of 2,400 active | ratio percent of control, % at 10 µM;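 active = ratio percent of control, averaged over triplicates, above buffer control mean plus 5 SD, cut at about 64% in these data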;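 note: ratio is the fluorescence rise from min to max over baseline after thallium stimulus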
KCNK3 uninduced: thallium flux inhibition in non-induced cells, primary screen, counter-screen for KCNK3 inhibitor project, cell-based, non-induced KCNK3 line, FluxOR thallium, triplicate. shares compounds with KCNK3 block. non-induced KCNK3 parental cells; active compounds read low. thallium flux ratio (lower = more inhibition) at 10 µM. 40% of 2,400 active. AID 651747, 2012;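 active = thallium flux ratio, averaged over three wells, more than 5 SD below the buffer control mean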;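 note: host cells are CHO cells without KCNK3 induction; ratio is peak minus trough fluorescence over baseline then normalized to buffer controls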
Starred values were filed as active, the others as inactive; i = inactive; · = no result shown; + = active, no number.

SMILES | KCNK9 inh | KCNK3 block | KCNQ1 act | PHOSPHO1 block | KCNQ1 block | hERG rescue | KCNQ1 inh valid | CHO Tl flux | KCNQ2 spec | KCNQ1-KCNE1 inh | KCNK3 inh conf | KCNK3 uninduced | others
COc1ccc(N2CCC(CNC(=O)Nc3ccc(Cl)cc3)C2)cc1 (stereo unspecified) | i | i | i | -27.5 | i | -17.4 | · | · | · | · | · | ·
CC(=O)/C(=N\Nc1ccccc1)Sc1nncn1C | i | i | i | 11.7 | i | -1.2 | · | · | · | · | · | ·
CC1CC(NC(=O)c2cc3c(=O)n4ccccc4nc3n2C)CC(C)(C)C1 (stereo unspecified) | i | -9.23* | i | 12.1 | 6* | -7.5 | 38.5* | 0.417 | 101.0%* | i | 95.7* | i
Clc1ccc(/C=C/c2nc3ccccc3[nH]2)c(Cl)c1 | i | -11.1* | i | 10.1 | 14* | -17.4 | 112.5* | 0.322* | 107.3%* | 76.0%* | 115.0* | 0.1*
CCCCNC(=S)Nc1ccc(SC(F)F)cc1 | -7.68* | -10.1* | i | -25.2 | 8* | -14.3 | 91.0* | 0.487 | i | 61.0%* | 120.7* | 0.146* | KCNQ1 APC inh=+
O=C(Nc1ccc(OC(F)F)c(Cl)c1)c1cccc(OC(F)F)c1 | -11.6* | -11* | i | 9.5 | 12* | -28.9 | 105.5* | 0.521 | i | 43.0%* | 120.0* | i | KCNQ1 APC inh=+;KCNK9 block conf=54.5%*;Kir2-1 spec=i;HEK293 Tl ctr=i
O=C(COC(=O)c1ccc(O)cc1)Nc1cccc(S(=O)(=O)N2CCCCC2)c1 | i | i | i | -4.4 | i | -15.8 | · | · | · | · | · | ·
CCN1CCN(c2cc(C)c3cc(NC(=O)CCC(=O)Nc4ccc(OC)cc4OC)ccc3n2)CC1 | i | i | i | 42.0 | i | -7.4 | · | · | · | · | · | ·
O=S(=O)(NC(=S)NC1CCCCC1)c1ccccc1 | i | i | i | -5.1 | i | -4.0 | · | · | · | · | · | ·
CCOC(=O)c1cc2c(ccn2C)n1Cc1ccc(Cl)cc1 | -11* | -9.73* | i | -17.4 | 6* | -20.3 | 110.0* | 0.367* | 68.0%* | 116.5%* | 136.0* | 0.129* | KCNK9 block conf=41.5%*;Kir2-1 spec=i;HEK293 Tl ctr=37.0%*
CCOc1ccc(N2CC(C(=O)NCCCN3CCOCC3)CC2=O)cc1 (stereo unspecified) | i | i | i | -13.9 | i | -11.9 | · | · | · | · | · | ·
O=C1NC(=Nc2ccccc2Cl)S/C1=C\c1cc([N+](=O)[O-])ccc1O | i | -13.6* | i | 28.7 | 23* | -9.6 | 197.0* | 0.17* | 166.0%* | + | 169.0* | 0.033*
CCCCNC(=S)N1CCn2cccc2C1c1ccc(F)cc1 (stereo unspecified) | -13.6* | -9.7* | i | -15.6 | 6* | -23.0 | 92.5* | 0.418 | 81.3%* | 70.5%* | 134.0* | 0.147* | KCNQ1 APC inh=i;KCNK9 block conf=55.5%*;Kir2-1 spec=i;HEK293 Tl ctr=41.0%*
COc1ccc(S(=O)(=O)N2CCN(c3nc(C)cc(C)n3)CC2)cc1 | i | i | i | 28.4 | i | -12.1 | · | · | · | · | · | ·
CCOc1ccccc1CNC(=O)CCCc1cn(C)c2ccccc12 | i | i | i | -13.5 | i | -4.9 | · | · | · | · | · | · | KCNK9 block conf=i;Kir2-1 spec=i;HEK293 Tl ctr=i
COc1cccc(/C=N/NC(=O)CNC(=O)c2cccs2)c1O | i | i | i | 25.1 | i | -10.6 | · | · | · | · | · | ·
O=C(Oc1cccc(Nc2ncnc3ccccc23)c1)c1ccccc1Cl | -8.97* | -9.63* | i | 21.1 | 12* | -23.2 | 139.5* | 0.312* | 131.0%* | + | 139.0* | i | KCNK9 block conf=52.0%*;Kir2-1 spec=41.5%*;HEK293 Tl ctr=44.0%*
O=C(Nc1ccncc1)c1ccc(Cl)c(S(=O)(=O)N2CCc3ccccc32)c1 | i | -10.4* | i | · | 10* | -28.3 | 134.5* | 0.294* | 94.0%* | 134.0%* | 136.0* | 0.158*
FC(F)Sc1ccc(NC(=S)NC2CCC(NC(=S)Nc3ccc(SC(F)F)cc3)CC2)cc1 (stereo unspecified) | i | i | i | 31.0 | i | -5.1 | · | · | · | · | · | ·
CCCN1C(=O)/C(=C\c2ccncc2)SC1=Nc1ccccc1 | i | i | i | -23.7 | i | -12.0 | · | · | · | · | · | · | KCNK9 block conf=i;Kir2-1 spec=i;HEK293 Tl ctr=i
Cc1cc(N2CCN(c3nc(-c4ccccc4)cs3)CC2)c2ccccc2n1 | i | -13.9* | i | 37.0 | 7* | -20.4 | 129.5* | 0.409 | 106.7%* | 195.0%* | 136.0* | 0.131* | KCNQ1 APC inh=i

High-throughput results: PubChem BioAssay, several laboratories
